Measured values from ChEMBL document CHEMBL5104115, “Design, synthesis of novel triptolide-glucose conjugates targeting glucose Transporter-1 and their selective antitumor effect” (Eur J Med Chem, 2022).
Active and inactive are the calls of the source. The calls are words filed in the database; no cut-off is given here.

What was measured:
[1] = Octanol-water partition coefficient, logD of the compound in PBS at pH 7.4 by liquid chromatography based mass spectrometric analysis; format: physicochemical
Summary of the method: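 Shake-flask method: 3.0 mg compound dissolved in PBS-saturated n-octanol and rotated 24 h at room temperature. The octanol phase was then mixed with octanol-saturated PBS, rotated another 24 h and centrifuged. Both phases quantified by LC-MS against a standard curve, and log P = log(C octanol/C water).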

[2] = test system: SW-620; assay: Cytotoxicity against human SW-620 cells incubated for 72 hrs by MTT assay; format: functional, cell-based; settings: SW-620, 72 h
Summary of the method: (§1)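 Cells seeded at 4000/well, incubated overnight, then exposed to a range of concentrations, or DMSO vehicle, for 72 h. MTT (5 mg/mL solution) added for 4 h and formazan dissolved in DMSO. Absorbance read at 570 nm, and IC50 derived from the curves. Tumor lines were grown in RPMI 1640; HUVEC, HaCaT and LO2 were grown in DMEM, each with 10% FBS at 37 °C and 5% CO2.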

[3] = test system: MDA-MB-231; assay: Cytotoxicity against human MDA-MB-231 cells incubated for 72 hrs by MTT assay; format: functional, cell-based; settings: MDA-MB-231, 72 h; summary of the method: as §1
[4] = test system: HCT-116; assay: Cytotoxicity against human HCT-116 cells incubated for 72 hrs by MTT assay; format: functional, cell-based; settings: HCT-116, 72 h; summary of the method: as §1
[5] = test system: HT-29; assay: Cytotoxicity against human HT-29 cells incubated for 72 hrs by MTT assay; format: functional, cell-based; settings: HT-29, 72 h; summary of the method: as §1
[6] = test system: NCI-H460; assay: Cytotoxicity against human NCI-H460 cells incubated for 72 hrs by MTT assay; format: functional, cell-based; settings: NCI-H460, 72 h; summary of the method: as §1
[7] = test system: NCI-H1975; assay: Cytotoxicity against human NCI-H1975 cells incubated for 72 hrs by MTT assay; format: functional, cell-based; settings: NCI-H1975, 72 h; summary of the method: as §1
[8] = Cytotoxicity against HUVEC incubated for 72 hrs by MTT assay; format: toxicity, cell-based; settings: human, HUVEC cells; summary of the method: as §1
[9] = Cytotoxicity against human L02 cells incubated for 72 hrs by MTT assay; format: toxicity, cell-based; summary of the method: as §1
[10] = Cytotoxicity against human HaCaT cells incubated for 72 hrs by MTT assay; format: toxicity, cell-based; summary of the method: as §1
[11] = test system: NCI-H460; assay: Down regulation of RNA polymerase II in human NCI-H460 cells measured after 48 hrs by Western blotting analysis; format: functional, cell-based
Summary of the method: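 NCI-H460 cells treated for 48 h, harvested by trypsinization and lysed on ice in NP-40 buffer (50 mmol/L Tris pH 8.0, 150 mmol/L NaCl, 1% NP-40). Protein quantified by BCA and resolved by SDS-PAGE. Blots probed for RNA Pol II (1:1000), with GAPDH as loading control, and detected by chemiluminescence.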

[12] = test system: NCI-H460; assay: Induction of apoptosis in human NCI-H460 cells assessed as viable cells at 0.01 uM measured after 48 hrs by Annexin V-FITC/PI staining method (reference value: 86.4%); format: functional; settings: read-out: Activity
[13] = test system: NCI-H460; assay: Induction of apoptosis in human NCI-H460 cells assessed as early apoptotic cells at 0.01 uM measured after 48 hrs by Annexin V-FITC/PI staining method (reference value: 3.46%); format: functional
[14] = test system: NCI-H460; assay: Induction of apoptosis in human NCI-H460 cells assessed as late apoptotic cells at 0.01 uM measured after 48 hrs by Annexin V-FITC/PI staining method (reference value: 8.57%); format: functional
[15] = test system: NCI-H460; assay: Induction of apoptosis in human NCI-H460 cells assessed as necrotic cells at 0.01 uM measured after 48 hrs by Annexin V-FITC/PI staining method (reference value: 1.59%); format: functional
[16] = test system: NCI-H460; assay: Induction of apoptosis in human NCI-H460 cells assessed as viable cells at 0.1 uM measured after 48 hrs by Annexin V-FITC/PI staining method (reference value: 86.4%); format: functional; settings: read-out: Activity
[17] = test system: NCI-H460; assay: Induction of apoptosis in human NCI-H460 cells assessed as early apoptotic cells at 0.1 uM measured after 48 hrs by Annexin V-FITC/PI staining method (reference value: 3.46%); format: functional
[18] = test system: NCI-H460; assay: Induction of apoptosis in human NCI-H460 cells assessed as late apoptotic cells at 0.1 uM measured after 48 hrs by Annexin V-FITC/PI staining method (reference value: 8.57%); format: functional
[19] = test system: NCI-H460; assay: Induction of apoptosis in human NCI-H460 cells assessed as necrotic cells at 0.1 uM measured after 48 hrs by Annexin V-FITC/PI staining method (reference value: 1.59%); format: functional
[20] = test system: NCI-H460; assay: Induction of apoptosis in human NCI-H460 cells assessed as viable cells at 1 uM measured after 48 hrs by Annexin V-FITC/PI staining method (reference value: 86.4%); format: functional; settings: read-out: Activity
[21] = test system: NCI-H460; assay: Induction of apoptosis in human NCI-H460 cells assessed as early apoptotic cells at 1 uM measured after 48 hrs by Annexin V-FITC/PI staining method (reference value: 3.46%); format: functional
[22] = test system: NCI-H460; assay: Induction of apoptosis in human NCI-H460 cells assessed as late apoptotic cells at 1 uM measured after 48 hrs by Annexin V-FITC/PI staining method (reference value: 8.57%); format: functional
[23] = test system: NCI-H460; assay: Induction of apoptosis in human NCI-H460 cells assessed as necrotic cells at 1 uM measured after 48 hrs by Annexin V-FITC/PI staining method (reference value: 1.59%); format: functional
[24] = test system: NCI-H460; assay: Induction of ROS accumulation in human NCI-H460 cells measured upto 100 nM after 42 to 48 hrs by DCFH-DA staining based flow cytometric analysis; format: functional, cell-based; settings: time 42-48 hrs
Summary of the method: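 NCI-H460 cells exposed for 42 h or 48 h, then suspended in 1% BSA DPBS. DCFH-DA (from a 10 mM stock) added and incubated 30 min in the dark, followed by washing. DCF fluorescence taken from flow-cytometry histograms and expressed as percentage relative to untreated control.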

[25] = test system: NCI-H460; assay: Induction of mitochondrial membrane potential loss in human NCI-H460 cells by flow cytometric analysis; format: functional, cell-based
Summary of the method: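 Treated NCI-H460 cells suspended in 1% BSA DPBS and stained with TMRE (from a 1 mM stock) for 20 min in the dark. Cells then washed and resuspended in 1% BSA DPBS. Relative TMRE fluorescence intensity taken as the readout of membrane potential.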

[26] = Stability in mouse serum measured after 8 hrs by HPLC analysis; format: ADME, cell-free
[27] = Toxicity in BALB/c nude mouse xenografted with human NCI-H1975 cells assessed as morphological change in lung at 0.2 mg/kg administered ip, qd for 2 weeks; settings: in vivo, 336 h
[28] = Toxicity in BALB/c nude mouse xenografted with human NCI-H1975 cells assessed as morphological change in heart at 0.2 mg/kg administered ip, qd for 2 weeks; settings: in vivo, 336 h
[29] = Toxicity in BALB/c nude mouse xenografted with human NCI-H1975 cells assessed as morphological change in liver at 0.2 mg/kg administered ip, qd for 2 weeks; settings: in vivo, 336 h
[30] = Toxicity in BALB/c nude mouse xenografted with human NCI-H1975 cells assessed as decreased spermatogenic cells at 0.2 mg/kg administered ip, qd for 2 weeks; settings: in vivo, 336 h
[31] = Toxicity in BALB/c nude mouse xenografted with human NCI-H1975 cells assessed as morphological change in kidney at 0.2 mg/kg administered ip, qd for 2 weeks; settings: in vivo, 336 h
[32] = Toxicity in BALB/c nude mouse xenografted with human NCI-H1975 cells assessed as irregular spermatogenic tubules at 0.2 mg/kg administered ip, qd for 2 weeks; settings: in vivo, 336 h
[33] = Toxicity in BALB/c nude mouse xenografted with human NCI-H1975 cells assessed as reduction of cytoplasmic nuclei at 0.2 mg/kg administered ip, qd for 2 weeks; settings: in vivo, 336 h
[34] = Toxicity in BALB/c nude mouse xenografted with human NCI-H1975 cells assessed as reduction of cytoplasmic vacuoles at 0.2 mg/kg administered ip, qd for 2 weeks; settings: in vivo, 336 h
[35] = test system: NCI-H1975; assay: Antitumor activity against human NCI-H1975 cells xenografted in BALB/c nude mouse assessed as tumor growth inhibition at 0.2 mg/kg, ip, qd for 2 weeks relative to control; settings: NCI-H1975, 336 h, read-out: TGI
[36] = Toxicity in BALB/c nude mouse xenografted with human NCI-H1975 cells assessed as degeneration of inter tube connective tissue at 0.2 mg/kg administered ip, qd for 2 weeks; settings: in vivo, 336 h
[37] = test system: NCI-H1975; assay: Antitumor activity against human NCI-H1975 cells xenografted in BALB/c nude mouse assessed as tumor growth inhibition at 15 mg/kg, ip, q3d for 2 weeks relative to control; settings: NCI-H1975, 336 h, read-out: TGI

## CC(C)[C@]12O[C@H]1[C@@H]1O[C@]13[C@]1(O[C@H]1C[C@H]1C4=C(CC[C@@]13C)C(=O)OC4)[C@@H]2OC(=O)CCC(=O)O[C@H]1[C@H](O)[C@@H](O)C(O)O[C@@H]1CO (some centres not stated)
[1]
  logD: -0.331
[2]
  IC50: 11000 nM
[3]
  IC50: 5610 nM
[4]
  IC50: 4470 nM
[5]
  IC50: 4080 nM
[6]
  IC50: 3060 nM
[7]
  IC50: 2510 nM
[8]
  IC50 at 72 h: 2360 nM
[9]
  IC50 at 72 h: 1800 nM
[10]
  IC50 at 72 h: 4750 nM

## CC(C)[C@]12O[C@H]1[C@@H]1O[C@]13[C@]1(O[C@H]1C[C@H]1C4=C(CC[C@@]13C)C(=O)OC4)[C@@H]2O [TRIPTOLIDE]
[1]
  logD: -0.56
[2]
  IC50: 163 nM
[3]
  IC50: 51 nM
[4]
  IC50: 46 nM
[5]
  IC50: 47 nM
[6]
  IC50: 14 nM
[7]
  IC50: 2 nM
[8]
  IC50 at 72 h: 44 nM
[9]
  IC50 at 72 h: 16 nM
[10]
  IC50 at 72 h: 27 nM
[11]
  Activity: Active
[12]
  viability at 0.01 µM: 87.8%
[13]
  Activity: 6.84%
[14]
  Activity: 3.17%
[15]
  Activity: 2.2%
[16]
  viability at 0.1 µM: 29.5%
[17]
  Activity: 42.2%
[18]
  Activity: 24.4%
[19]
  Activity: 3.85%
[20]
  viability at 1 µM: 25.1%
[21]
  Activity: 56.8%
[22]
  Activity: 5.7%
[23]
  Activity: 2.34%
[24]
  Activity: Active
[25]
  Activity: Active
[26]
  Stability: Unstable
[27]
  Activity: Non-Toxic
[28]
  Activity: Non-Toxic
[29]
  Activity: Non-Toxic
[30]
  Activity: Toxic
[31]
  Activity: Non-Toxic
[32]
  Activity: Toxic
[33]
  Activity: Toxic
[34]
  Activity: Toxic
[35]
  inhibition in vivo at 0.2 mg/kg: 28.6%
[36]
  Activity: Toxic

## CC(C)[C@]12O[C@H]1[C@@H]1O[C@]13[C@]1(O[C@H]1C[C@H]1C4=C(CC[C@@]13C)C(=O)OC4)[C@@H]2OC(=O)CCC(=O)O[C@H]1[C@H](O)[C@@H](CO)OC(O)[C@@H]1O (some centres not stated)
[1]
  logD: -0.772
[2]
  IC50: 2550 nM
[3]
  IC50: 2430 nM
[4]
  IC50: 2710 nM
[5]
  IC50: 5180 nM
[6]
  IC50: 1630 nM
[7]
  IC50: 2210 nM
[8]
  IC50 at 72 h: 4930 nM
[9]
  IC50 at 72 h: 1380 nM
[10]
  IC50 at 72 h: 4830 nM

## CC(=O)O[C@H]1C(=O)[C@@]2(C)[C@H]([C@H](OC(=O)c3ccccc3)[C@]3(O)C[C@H](OC(=O)[C@H](O)[C@@H](NC(=O)c4ccccc4)c4ccccc4)C(C)=C1C3(C)C)[C@]1(OC(C)=O)CO[C@@H]1C[C@@H]2O [PACLITAXEL]
[37]
  inhibition in vivo at 15 mg/kg: 56.9%
